Source: paper PMC5349769 (ACS chemical neuroscience, 2015)

Experiments:
[1] = target: DAT (Rattus norvegicus, UniProt P23977); experiment: Inhibition of [3H]dopamine reuptake at DAT in rat caudate synaptosomes; assay type: biochemical; conditions: for EC50: read-out: EC50, DAT uptake inhibition; for efficacy as inhibitor of reuptake at DAT: dose-response, Figure 1A
[2] = test system: intracranial self-stimulation (medial forebrain bundle); experiment: Intracranial self-stimulation; assay type: in vivo, rat; conditions: rats, i.p.
[3] = target: NET (Rattus norvegicus, UniProt Q63380); experiment: Inhibition of [3H]norepinephrine reuptake at NET in rat brain synaptosomes; assay type: biochemical; conditions: for efficacy as inhibitor of reuptake at NET: dose-response, Figure 1B
NET, sequence (Q63380 1-617): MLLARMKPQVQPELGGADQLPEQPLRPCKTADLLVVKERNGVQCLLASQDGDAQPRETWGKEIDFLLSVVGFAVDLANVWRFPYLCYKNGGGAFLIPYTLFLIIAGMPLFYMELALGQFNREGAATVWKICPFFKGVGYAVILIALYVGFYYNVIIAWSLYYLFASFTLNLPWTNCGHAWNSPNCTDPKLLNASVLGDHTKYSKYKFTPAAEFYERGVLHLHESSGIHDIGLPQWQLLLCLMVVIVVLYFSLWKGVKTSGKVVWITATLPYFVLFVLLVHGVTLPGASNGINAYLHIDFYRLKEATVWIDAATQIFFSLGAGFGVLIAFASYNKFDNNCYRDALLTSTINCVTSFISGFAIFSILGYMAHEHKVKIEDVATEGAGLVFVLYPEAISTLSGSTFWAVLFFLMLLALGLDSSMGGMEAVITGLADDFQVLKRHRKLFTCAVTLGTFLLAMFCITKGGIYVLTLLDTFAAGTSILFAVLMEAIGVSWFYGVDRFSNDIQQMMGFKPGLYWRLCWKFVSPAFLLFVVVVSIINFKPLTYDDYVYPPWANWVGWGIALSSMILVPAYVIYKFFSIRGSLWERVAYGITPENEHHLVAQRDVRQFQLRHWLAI

[4] = target: SERT (Rattus norvegicus, UniProt P31652); experiment: Inhibition of [3H]serotonin reuptake at SERT in rat brain synaptosomes; assay type: biochemical; conditions: 5 nM [3H]serotonin, data not shown
SERT, sequence (P31652 whole entry): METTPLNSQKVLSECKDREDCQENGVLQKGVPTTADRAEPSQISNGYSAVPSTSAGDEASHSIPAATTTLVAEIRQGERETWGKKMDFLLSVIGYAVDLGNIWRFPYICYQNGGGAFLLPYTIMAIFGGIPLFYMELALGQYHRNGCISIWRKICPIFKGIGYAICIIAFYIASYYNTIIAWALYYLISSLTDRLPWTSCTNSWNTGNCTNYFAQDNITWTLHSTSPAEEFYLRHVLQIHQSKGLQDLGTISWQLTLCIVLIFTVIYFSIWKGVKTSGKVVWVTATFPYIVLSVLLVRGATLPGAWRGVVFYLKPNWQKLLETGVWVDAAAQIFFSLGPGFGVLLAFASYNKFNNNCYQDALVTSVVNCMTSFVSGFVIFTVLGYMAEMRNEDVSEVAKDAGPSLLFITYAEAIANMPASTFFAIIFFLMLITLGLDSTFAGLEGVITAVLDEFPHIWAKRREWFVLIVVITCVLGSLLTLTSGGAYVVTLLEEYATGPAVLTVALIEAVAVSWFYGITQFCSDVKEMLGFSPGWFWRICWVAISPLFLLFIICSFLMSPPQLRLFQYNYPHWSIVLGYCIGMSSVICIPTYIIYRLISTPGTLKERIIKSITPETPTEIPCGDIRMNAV
Summary of the method: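 Synaptosomes prepared from rat whole brain minus caudate and cerebellum after CO2 euthanasia. Uptake began by adding tissue suspension to Krebs-phosphate buffer, pH 7.4, containing 0.05 mM pargyline, BSA, ascorbic acid, test compound and 5 nM [3H]serotonin. Unlabeled blockers of competing transporters were included. The assay ended by rapid vacuum filtration through GF/B filters, and retained radioactivity was measured by scintillation counting.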

[5] = test system: intracranial self-stimulation (medial forebrain bundle); conditions: rats; racemate, earlier report ref 15; cited from earlier work
[6] = ratio of reuptake inhibition potencies

DAT, sequence (P23977 whole entry): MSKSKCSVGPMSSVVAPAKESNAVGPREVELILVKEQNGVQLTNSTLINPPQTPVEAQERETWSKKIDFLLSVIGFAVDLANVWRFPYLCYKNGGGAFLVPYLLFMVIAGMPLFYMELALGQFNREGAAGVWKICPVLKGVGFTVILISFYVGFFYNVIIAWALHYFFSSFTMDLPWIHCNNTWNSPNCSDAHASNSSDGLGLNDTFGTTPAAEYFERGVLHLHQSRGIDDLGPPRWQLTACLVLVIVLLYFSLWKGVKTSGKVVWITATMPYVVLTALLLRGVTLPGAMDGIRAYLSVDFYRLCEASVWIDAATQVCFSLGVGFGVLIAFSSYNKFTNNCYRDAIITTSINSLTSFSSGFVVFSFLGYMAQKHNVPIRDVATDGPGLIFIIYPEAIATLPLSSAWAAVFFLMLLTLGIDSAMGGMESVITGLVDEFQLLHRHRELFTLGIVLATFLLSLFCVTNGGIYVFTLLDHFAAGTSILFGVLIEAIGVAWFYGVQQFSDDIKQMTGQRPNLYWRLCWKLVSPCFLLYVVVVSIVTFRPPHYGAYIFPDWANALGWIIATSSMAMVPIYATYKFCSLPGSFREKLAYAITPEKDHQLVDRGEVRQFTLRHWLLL

Structure (SMILES) | EC50 [1] [nM] | dose without effect on ICSS relative to the lowest effective dose of S(+)MDPV ([2]; up to 10 mg/kg) [fold] | efficacy as inhibitor of reuptake at DAT [1] | fold more potent as reuptake inhibitor than R(−)MDPV at DAT [1, 6] | fold more potent than cocaine at DAT [1, 6] [fold] | potency relative to the racemate at DAT ([1]; reuptake inhibition) | effect on ICSS relative to vehicle, posthoc analysis ([2]; doses of 0.32 and 1.0 mg/kg, one-way ANOVA, Dunnett's posthoc) | effect on ICSS frequency–rate curve (%MCR) ([2]; S(+)MDPV 0.32 mg/kg, R(−)MDPV 3.2 mg/kg, Figure 2B,C) | efficacy as inhibitor of reuptake at NET [3] | fold more potent as reuptake inhibitor than R(−)MDPV at NET [3, 6] [fold] | fold more potent than cocaine at NET [3, 6] [fold] | potency relative to the racemate at NET ([3]; reuptake inhibition) | concentration up to which reuptake of [3H]serotonin at SERT was not inhibited [4] [µM] | doses producing significant facilitation of ICSS [5] [mg/kg]
CCC[C@H](C(=O)c1ccc2c(c1)OCO2)N1CCCC1.Cl [R(−)MDPV (3R), R(−)-Methylendioxypyrovalerone Hydrochloride] | 383 | > 100 |  |  |  |  |  |  |  |  |  |  |  | 
CCC[C@@H](C(=O)c1ccc2c(c1)OCO2)N1CCCC1.Cl [S(+)MDPV (3S), S(+)-Methylendioxypyrovalerone Hydrochloride] | 2.13 |  | fully efficacious | approximately 200 fold | 100 | approximately twice as potent | significantly facilitated ICSS | leftward shift in the ICSS frequency–rate curve | fully efficacious | ~80 | 40 | approximately twice as potent |  | 
CCCC(C(=O)c1ccc2c(c1)OCO2)N1CCCC1 (racemic) [(±)MDPV (3), methylenedioxypyrovalerone] | 4.85 |  | fully efficacious |  |  |  |  |  | fully efficacious |  |  |  | > 10 | ≥ 0.32
